From PubChem BioAssay
Active and inactive are the calls of the source.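 The calls were made as follows, unless noted: active = visual image review flags a hit and inhibition of aggregation exceeds 20%; inconclusive = visual hit but inhibition at or below 20%; inactive = no hit on visual image review.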

How the values were obtained:
[1] = inhibitors of TNFa-induced NFkB p65 translocation, primary screen, imaging, HUVEC, MLSMR starter and 10KST1 sets (AID 438;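 active = inhibition above 20% together with a positive visual image hit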;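 also: compound added about 3h40 before a 20 min TNFalpha stimulation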;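 as to inhibition: signal is the nuclear over cytoplasmic p65 intensity ratio per well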); settings: HUVEC TNFa-induced p65 nuclear translocation; cell count: measured here: nuclei count (cytotoxicity indicator), at 2.08 µM; inhibition: at 2 µM, stronger effect = higher value, 0% TNFa-plus-vehicle, 100% no-TNFa wells
[2] = reduction of polyQ htt aggregates in cells – imaging, exon1htt(103Q)mCFP cells, high-content imaging, primary screen (AID 483); settings: exon1htt(103Q)mCFP cell line, aggregate imaging, at 2 µM; inhibition of aggregation: stronger effect = higher value; nuclei count: measured here: cell count, toxicity;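 also: compound exposure lasted 3 days before fixation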;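 as to nuclei count: percent of the per-plate median nuclei count of sample wells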
[3] = endothelial E-selectin expression blockers – imaging, HUVEC, immunofluorescence, MLSMR starter and 10KST1 sets, primary screen (AID 487;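 active = visually confirmed hit in the image check and inhibition above 20%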;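 as to inhibition: signal is fraction of cell area covered by stained E-selectin grains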;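 as to nuclei count: 100% = median nuclei count of all wells on the same plate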); settings: HUVEC TNFalpha-induced E-selectin immunofluorescence imaging, at 2 µM; inhibition: stronger effect = higher value; nuclei count: measured here: cell number, toxicity
[4] = biological target: Voltage-gated potassium channel subunit beta-2 (Rattus norvegicus) (UniProt P62483); test: inhibitors of rat Kvbeta2 reductase activity – biochemical, NADPH fluorescence, primary screen (AID 622;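 active = fluorescence slope higher than the sample average by over 3 SD, cut at about -0.22 in these data, passing the limit was not always enough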;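 also: slope of raw intensity against log time taken from 70 to 1610 s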); settings: recombinant KvBeta, 4-cyanobenzaldehyde reduction, at 10 µM, stronger effect = higher value
[5] = biological target: Voltage-gated potassium channel subunit beta-2 (Rattus norvegicus) (UniProt P62483); test: enhancers of rat Kvbeta2 NADPH turnover – biochemical, NADPH fluorescence, primary screen (AID 623;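 active = NADPH fluorescence slope more negative than the mean of all samples by about 3 SD, 99.7% confidence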;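 also: fluorescence intensity change per second fitted from 20 to 320 s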); settings: Recombinant KvBeta, NADPH fluorescence decrease slope, 10 min; at 10 µM; stronger effect = lower value
[6] = biological target: Muscarinic acetylcholine receptor M4 (Homo sapiens) (UniProt P08173); test: M4-linked GIRK flux change, two-sided – cell-based, HEK293 M4/GIRK, thallium flux, BTC-AM, M4 allosteric agonist project, primary screen (AID 625;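 active = fluorescence slope after compound addition differing from the mean of all tested samples at 99.7% confidence, mostly higher but some lower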;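 also: thallium influx through GIRK channels coupled to M4 in HEK293 cells with BTC-AM dye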); settings: at 10 µM, actives lie on both sides
In short: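 Material – HEK293 cells with M4 receptor and GIRK channels · Buffer or medium – pH 7.3 thallium assay buffer · Doses – one dose, 10 µM final · Timing – cells overnight at 37 °C, BTC-AM loading 1 h, reads 2 min total · Measured by – kinetic fluorescence with BTC-AM dye · Controls – carbachol and DMSO controls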

[7] = blockers of RIG-like receptor reporter activation – cell-based, Sendai virus stimulus, luciferase, 10K MLSCN set, TLR/RLR signaling modifier project, primary screen (AID 602276;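 active = inhibition at or above 50% at 10 µM; inactive = inhibition below 50%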;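 also: firefly luciferase from ISG56 promoter only with Renilla not read in this screen; 0% = Sendai virus plus DMSO and 100% = medium plus DMSO without virus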); settings: HEK293 RL24 IRF3 luciferase reporter, at 10 µM, stronger effect = higher value
[8] = TLR3 IRF3 reporter activation blockers – cell-based, poly I:C stimulus, luciferase, 10K MLSCN set, primary screen (AID 602277;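 active = inhibition of the reporter signal at or above 50%; inactive = inhibition below 50%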); settings: HEK293-TLR3 RL24 IRF3 luciferase reporter, at 10 µM, stronger effect = higher value

Sequence of Voltage-gated potassium channel subunit beta-2 (Rattus norvegicus) (P62483 whole entry, looked up): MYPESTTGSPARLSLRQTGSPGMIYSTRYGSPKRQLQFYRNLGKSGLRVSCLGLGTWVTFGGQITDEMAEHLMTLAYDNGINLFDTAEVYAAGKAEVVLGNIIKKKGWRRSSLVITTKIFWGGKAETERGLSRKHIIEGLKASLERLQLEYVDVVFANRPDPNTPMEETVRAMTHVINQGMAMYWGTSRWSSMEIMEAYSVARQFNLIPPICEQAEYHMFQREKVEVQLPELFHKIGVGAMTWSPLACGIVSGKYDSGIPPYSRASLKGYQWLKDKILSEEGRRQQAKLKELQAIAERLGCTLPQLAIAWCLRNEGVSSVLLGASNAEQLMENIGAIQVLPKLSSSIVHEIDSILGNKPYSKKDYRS
Sequence of Muscarinic acetylcholine receptor M4 (Homo sapiens) (P08173 whole entry, looked up): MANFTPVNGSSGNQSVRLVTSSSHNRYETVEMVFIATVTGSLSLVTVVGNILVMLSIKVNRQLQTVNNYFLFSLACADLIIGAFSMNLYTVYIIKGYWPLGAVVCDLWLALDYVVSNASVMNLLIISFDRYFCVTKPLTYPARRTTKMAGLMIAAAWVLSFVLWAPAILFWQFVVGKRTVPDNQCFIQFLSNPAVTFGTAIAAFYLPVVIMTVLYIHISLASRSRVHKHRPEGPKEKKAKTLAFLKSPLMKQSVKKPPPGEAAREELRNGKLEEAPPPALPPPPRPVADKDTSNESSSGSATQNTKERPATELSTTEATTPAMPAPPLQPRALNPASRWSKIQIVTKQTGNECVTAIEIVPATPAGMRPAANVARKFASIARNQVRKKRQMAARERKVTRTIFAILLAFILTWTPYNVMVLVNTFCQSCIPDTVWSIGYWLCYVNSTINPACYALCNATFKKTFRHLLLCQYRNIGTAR

| Structure (SMILES) | cell count [1] | inhibition [1] | inhibition of aggregation [2] | nuclei count [2] | inhibition [3] | nuclei count [3] | fluorescence slope [4] | NADPH fluorescence slope [5] | fluorescence slope [6] | inhibition [7] | inhibition [8] |
| --- | --- | --- | --- | --- | --- | --- | --- | --- | --- | --- | --- |
| Cc1cccc(C)c1OCC(=O)Nc1cccc(NC(=O)c2ccco2)c1 | 464 | -9.5% (inactive) | 23.3% (inactive) | 87.7% | -10.3% (inactive) | 96.3% | -0.447 (inactive) | 5.1e-06 (inactive) | 0.00569 (inactive) | 13.3% (inactive) | 9.13% (inactive) |
| CCOC(=O)CN(C)Cc1c[nH]c2ccccc12 | 442 | -2.2% (inactive) | -15.3% (inactive) | 93.9% | 17.6% (inactive) | 78.5% | -0.426 (inactive) | -4.3e-05 (inactive) | 0.00441 (inactive) | 27.3% (inactive) | 36.9% (inactive) |
| CCOC(=O)Cc1nnc(NC(=O)CSc2nnc3c4ccccc4n(C(C)C)c3n2)s1 | 359 | -7.7% (inactive) | -10.9% (inactive) | 94.3% | -158% (inactive) | 90.2% | -0.554 (inactive) | -3.3e-05 (inactive) | 0.00407 (inactive) | 18% (inactive) | 25.8% (inactive) |
| N#Cc1c(NC(=O)COC(=O)C2CC3C=CC2C3)oc(-c2ccccc2)c1-c1ccccc1 (centres undefined) | 282 | 18.4% (inactive) | -7.7% (inactive) | 95.7% | -44.1% (inactive) | 94.6% | -0.399 (inactive) | -0.000409 (inactive) | 0.00531 (inactive) | -1.94% (inactive) | 99% (active) |
| C[N+]1=C2CCCCCN2C(O)(c2ccccc2)C1 (centres undefined) | 546 | -3% (inactive) | 6.3% (inactive) | 110% | -1.4% (inactive) | 130% | -0.56 (inactive) | -3.1e-05 (inactive) | 0.00533 (inactive) | 12.5% (inactive) | 17.2% (inactive) |
| Clc1cccc(-c2nn3c(Cn4cnc5ccccc54)nnc3s2)c1 | 581 | 4.7% (inactive) | -6.1% (inactive) | 113% | -92.1% (inactive) | 130% | -0.432 (inactive) | -0.000274 (inactive) | 0.00396 (inactive) | 18.7% (inactive) | 21.6% (inactive) |
| c1ccc2c(NC3CCCC3)nnc(NC3CCCC3)c2c1 | 797 | 7.4% (inactive) | -6.1% (inactive) | 106% | -69.1% (inactive) | 131% | -0.419 (inactive) | 2.2e-05 (inactive) | 0.00394 (inactive) | 7.77% (inactive) | 7.29% (inactive) |
| CC1(c2ccncc2)Nc2ccccc2-c2nc3ccccc3n21 (centres undefined) | 394 | -13.4% (inactive) | 6.2% (inactive) | 69.9% | -182% (inactive) | 122% | -0.454 (inactive) | -2.1e-05 (inactive) | 0.00581 (inactive) | 6.46% (inactive) | -10% (inactive) |
| O=C(CCCCCn1c(=O)[nH]c2ccsc2c1=O)N1CCCCC1 | 306 | -1.8% (inactive) | 25.2% (inactive) | 91.7% | -75% (inactive) | 85.7% | -0.457 (inactive) | -2.3e-05 (inactive) | 0.0042 (inactive) | 18.4% (inactive) | 6.28% (inactive) |
| CCCCn1c(SCc2cccnc2)nc2c1c(=O)n(C)c(=O)n2C | 502 | -7.2% (inactive) | 27.2% (inactive) | 90.8% | -15.9% (inactive) | 198% | -0.511 (inactive) | -3.3e-05 (inactive) | 0.00468 (inactive) | -4.82% (inactive) | 0.323% (inactive) |
| Cc1ccc(C)c(S(=O)(=O)NCc2ccc(C(=O)N3CCN(C)CC3)cc2)c1 | 328 | 1.1% (inactive) | 27.1% (inactive) | 105% | -101% (inactive) | 106% | -0.332 (inactive) | -4.8e-05 (inactive) | 0.00527 (inactive) | 3.27% (inactive) | 19.6% (inactive) |
| Cc1nc2sc(C(c3cccc(F)c3)N3CCN(C(=O)c4ccco4)CC3)c(O)n2n1 (centres undefined) | 228 | -2.8% (inactive) | -3.1% (inactive) | 106% | -7% (inactive) | 112% | -0.306 (inactive) | -1.4e-05 (inactive) | 0.00489 (inactive) | -14.2% (inactive) | -22.6% (inactive) |
| COc1cccc(Nc2c(F)c(F)c(F)c(F)c2C(=O)O)c1 | 246 | -4% (inactive) | 9.3% (inactive) | 77.5% | -11.9% (inactive) | 96.6% | -0.587 (inactive) | -3.3e-05 (inactive) | 0.00658 (inactive) | 10.2% (inactive) | 11.4% (inactive) |
| O=C(OCc1cc2ccccc2[nH]c1=O)c1ccncc1 | 826 | -3.9% (inactive) | 25.6% (inactive) | 104% | -66% (inactive) | 115% | -0.536 (inactive) | -4.4e-05 (inactive) | 0.00554 (inactive) | 19.9% (inactive) | 23.1% (inactive) |
